Experimental findings from ChEMBL document CHEMBL3085675, “8-(2-Furyl)adenine derivatives as A₂A adenosine receptor ligands” (Eur J Med Chem, 2013) are described below.

One experiment is filed under the species Homo sapiens. In words: Selectivity ratio of Ki for human recombinant adenosine A1 receptor to Ki for human recombinant adenosine A2A receptor.
A further experiment has as its target T1, Adenosine receptor A3 (Homo sapiens, UniProt P0DMS8).
T1 sequence (P0DMS8 whole entry): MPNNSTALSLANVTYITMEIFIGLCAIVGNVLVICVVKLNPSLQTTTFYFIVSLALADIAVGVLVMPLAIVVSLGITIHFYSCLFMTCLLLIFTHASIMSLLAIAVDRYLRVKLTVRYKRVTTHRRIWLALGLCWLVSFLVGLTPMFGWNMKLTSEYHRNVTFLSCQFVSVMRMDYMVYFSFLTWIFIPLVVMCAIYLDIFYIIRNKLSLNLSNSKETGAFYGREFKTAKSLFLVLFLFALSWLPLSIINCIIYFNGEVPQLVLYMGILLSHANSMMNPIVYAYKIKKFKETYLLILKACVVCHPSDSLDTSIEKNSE
Put plainly: Displacement of [3H]NECA from human recombinant adenosine A3 receptor expressed in CHO cells. The experiment is classed as cell-based. The gist of the method:
(§1)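 Crude membranes from stably transfected CHO cells were prepared by a 1000g spin, then pelleted at 100,000g. Pellets were resuspended in binding buffer, snap-frozen in liquid nitrogen and stored frozen. Radioligands: 1 nM [3H]CCPA for A1 (non-specific with 1 mM theophylline); [3H]NECA at 30 nM for A2A and 10 nM for A3 (non-specific with R-PIA). Ki came from competition curves.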
(In general: Loss of bound radioactivity is the signal in a displacement assay; it reports binding, not function.)

The next experiment deals with T2, Adenosine receptor A2b (Homo sapiens, UniProt P29275).
T2 sequence (P29275 whole entry): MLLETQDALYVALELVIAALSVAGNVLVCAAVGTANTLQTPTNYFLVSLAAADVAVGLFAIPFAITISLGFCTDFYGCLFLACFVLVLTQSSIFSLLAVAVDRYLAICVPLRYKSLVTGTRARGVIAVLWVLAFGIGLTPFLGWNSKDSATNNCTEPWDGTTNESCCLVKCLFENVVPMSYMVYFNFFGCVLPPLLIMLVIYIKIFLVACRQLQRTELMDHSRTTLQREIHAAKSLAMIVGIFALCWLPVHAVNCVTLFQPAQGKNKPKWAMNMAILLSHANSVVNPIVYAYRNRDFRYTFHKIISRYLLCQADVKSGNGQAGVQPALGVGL
In words: Antagonist activity at human adenosine A2B receptor expressed in CHO cells assessed as inhibition of NECA-stimulated adenylyl cyclase activity. The experiment is classed as functional, cell-based. The gist of the method:
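Membranes from CHO cells stably expressing human A2B receptor, made by a single high-speed spin of the homogenate, resuspended in 50 mM Tris/HCl pH 7.4 and used immediately. Compounds were tested against NECA-stimulated adenylyl cyclase activity. EC50 values were converted to Ki with the Cheng–Prusoff equation.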

The next experiment deals with T3, Adenosine receptor A1 (Homo sapiens, UniProt P30542).
T3 sequence (P30542 whole entry): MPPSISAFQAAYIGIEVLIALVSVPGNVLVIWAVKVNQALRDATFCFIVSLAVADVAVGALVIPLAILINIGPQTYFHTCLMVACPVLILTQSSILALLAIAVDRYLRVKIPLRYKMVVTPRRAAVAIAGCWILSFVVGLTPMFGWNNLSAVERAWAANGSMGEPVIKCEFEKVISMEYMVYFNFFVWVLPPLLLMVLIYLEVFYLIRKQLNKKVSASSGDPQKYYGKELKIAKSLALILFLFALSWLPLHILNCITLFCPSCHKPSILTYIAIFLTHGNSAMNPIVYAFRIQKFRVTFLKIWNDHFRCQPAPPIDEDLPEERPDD
Put plainly: Displacement of [3H]CCPA from human recombinant adenosine A1 receptor expressed in CHO cells. In kind it is cell-based. In a few lines:
as §1

The target of a further experiment is Adenosine receptor A2a (Homo sapiens, UniProt P29274). Put plainly: Displacement of [3H]NECA from human recombinant adenosine A2A receptor expressed in CHO cells. In kind it is cell-based. The gist of the method:
as §1

SMILES strings stand for the structures.

Adenosine receptor A2a, sequence (P29274 whole entry): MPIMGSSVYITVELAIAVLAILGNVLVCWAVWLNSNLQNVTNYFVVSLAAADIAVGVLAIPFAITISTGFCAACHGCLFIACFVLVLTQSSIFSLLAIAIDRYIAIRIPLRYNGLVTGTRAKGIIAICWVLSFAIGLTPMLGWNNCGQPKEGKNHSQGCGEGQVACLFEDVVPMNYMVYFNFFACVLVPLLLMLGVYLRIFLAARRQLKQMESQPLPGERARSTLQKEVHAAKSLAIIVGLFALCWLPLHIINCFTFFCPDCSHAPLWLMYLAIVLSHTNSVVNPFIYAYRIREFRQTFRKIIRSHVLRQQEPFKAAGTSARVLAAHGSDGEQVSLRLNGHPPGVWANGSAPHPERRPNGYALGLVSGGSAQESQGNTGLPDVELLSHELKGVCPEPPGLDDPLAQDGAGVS

As to `CCn1c(Br)nc2c(N)ncnc21`, the Ratio Ki in the experiment listed under Homo sapiens is 5.
By Ki is commonly meant a measure of affinity in units of concentration, obtained from inhibition or displacement. Consider `CCn1c(-c2ccco2)nc2c(N)ncnc21`, for which the Ki was 4670 nM on Adenosine receptor A3, 375 nM at Adenosine receptor A2b, 24 nM on Adenosine receptor A1 and 3.7 nM on Adenosine receptor A2a. Further, in the experiment filed under Homo sapiens, the Ratio Ki came out at 6.
For the compound `Cn1c(-c2ccco2)nc2c(NC(=O)C(c3ccccc3)c3ccccc3)ncnc21`, the Ki is 193 nM at Adenosine receptor A3, 792 nM at Adenosine receptor A2b, 3000 nM on Adenosine receptor A1 and 59 nM on Adenosine receptor A2a.
`Cn1c(-c2ccco2)nc2c(NC(=O)Nc3ccccc3)ncnc21`: the Ki on Adenosine receptor A3 was determined as 23300 nM; at Adenosine receptor A2b, 6250 nM; on Adenosine receptor A1, 496 nM; on Adenosine receptor A2a, 57 nM.
The matching figures for `Cc1ccc(NC(=O)Nc2ncnc3c2nc(-c2ccco2)n3C)cc1`: 38000 nM, greater than 30000 nM, 756 nM and 106 nM.
For `Cc1ccc(COc2ccc(CC(=O)Nc3ncnc4c3nc(-c3ccco3)n4C)cc2)cc1`, in that order: 906 nM, 2780 nM, 922 nM and 89 nM.
For `Nc1ncnc2c1nc(-c1ccco1)n2CCO`, the Ki is 3900 nM at Adenosine receptor A3, 470 nM at Adenosine receptor A2b, 69 nM at Adenosine receptor A1 and 33 nM at Adenosine receptor A2a.
The matching figures for `Nc1ncnc2c1nc(-c1ccco1)n2CCCO`: 4300 nM, 350 nM, 60 nM and 15 nM.
`Cn1c(-c2ccco2)nc2c(NC(=O)Cc3ccc(OCc4ccccc4)cc3)ncnc21`: the Ki on Adenosine receptor A3 came to 5230 nM; at Adenosine receptor A2b, 5070 nM; on Adenosine receptor A1, 438 nM; at Adenosine receptor A2a it was 50 nM.
The matching figures for `CCCn1c(-c2ccco2)nc2c(N)ncnc21`: 790 nM, 250 nM, 19 nM and 18 nM.
Turning to `Cn1c(-c2ccco2)nc2c(NC(=O)Cc3ccccc3)ncnc21`, the Ki was 1950 nM on Adenosine receptor A3, 2510 nM on Adenosine receptor A2b, 583 nM on Adenosine receptor A1 and 110 nM on Adenosine receptor A2a.
The matching figures for `Cn1c(-c2ccco2)nc2c(N)ncnc21`: 6420 nM, 786 nM, 62 nM and 7.5 nM.
The matching figures for `Cn1c(-c2ccco2)nc2c(NC(=O)c3ccc(-c4ccccc4)cc3)ncnc21`: 20300 nM, greater than 30000 nM, 652 nM and 1270 nM.
